# The list is not random: actives were taken first. Their share in the collection is about 3%.
# TRPC4 agonist: activators of mouse TRPC4 channel | 310,000 tested, 0.49% active | HEK293 TRPC4beta/mu-opioid, Fluo4 calcium fluorescence; active compounds read high | Q9QUQ5 | AID 2237 | B-score at 10 µM;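 active = B-score above 5 SD of library B-scores, and initial fluorescence ratio not above library mean plus 5 SD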;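 also: positive B-score marks a calcium rise read as TRPC4 activation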
#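 Material: HEK293 stable line with TRPC4beta plus mu-opioid receptor; technique: Fluo4 calcium-sensitive dye fluorescence, kinetic, 1 Hz baseline; timing: Fluo4 dye loading 45 min at room temperature, 110 s recording; controls: assay buffer as low control, maximal DAMGO as high control; read-out: integrated baseline-normalised fluorescence ratio, converted to per-well B score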
# TRPC6 inh: inhibitors of mouse TRPC6 channel; Q61143; AID 2553; B-score at 10 µM; HEK293-TRPC6, membrane potential dye, ACh-evoked depolarization; active compounds read low; 310,000 tested, 1.1% active;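 active = B-score under library mean minus 3 SD, initial fluorescence not abnormally high, positive integrated signal ratio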;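 also: B-score derived from integrated fluorescence ratio over the kinetic read; more negative B-score means stronger inhibition of depolarization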
# TRPC4 potent: TRPC4 (mouse) allosteric potentiation; HEK293 TRPC4beta/mu-opioid, DAMGO EC20, Fluo-4 Ca2+ flux; active compounds read high; Q9QUQ5; 310,000 tested, 0.42% active; B-score at 10 µM; AID 2227;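 active = B-score of calcium response area above 5 SD of library B-scores, with initial fluorescence ratio within 5 SD of library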;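 also: B-score of integrated fluorescence ratio over time as area under calcium response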
# TRPC6 activator: mouse TRPC6 channel activation; Q61143; HEK293-TRPC6 membrane potential dye fluorescence; active compounds read high; B-score at 10 µM; 310,000 tested, 0.13% active;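 active = B-score of the integrated fluorescence ratio above library mean plus 3 SD, and starting fluorescence ratio within library mean plus 5 SD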;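 also: higher score means more depolarization so channel activation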
# Kir21 inh: blocks the mouse Kir2.1 inward-rectifier potassium channel; P35561; HEK293-Kir2.1, FluxOR thallium flux fluorescence; active compounds read low; B-score at 10 µM; 310,000 tested, 0.85% active; AID 1672;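 active = fluorescence ratio B-score at or below minus 3 SD of library scores, with starting-brightness B-score within 2 SD, cut at about -4.2 in these data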;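 also: channel flux triggered by added potassium and thallium sulfate stimulus; B-score of peak minus minimum fluorescence over baseline after thallium stimulus; more negative B-score means stronger Kir2.1 block with less thallium influx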
# Target sequence (P35561 whole entry, looked up): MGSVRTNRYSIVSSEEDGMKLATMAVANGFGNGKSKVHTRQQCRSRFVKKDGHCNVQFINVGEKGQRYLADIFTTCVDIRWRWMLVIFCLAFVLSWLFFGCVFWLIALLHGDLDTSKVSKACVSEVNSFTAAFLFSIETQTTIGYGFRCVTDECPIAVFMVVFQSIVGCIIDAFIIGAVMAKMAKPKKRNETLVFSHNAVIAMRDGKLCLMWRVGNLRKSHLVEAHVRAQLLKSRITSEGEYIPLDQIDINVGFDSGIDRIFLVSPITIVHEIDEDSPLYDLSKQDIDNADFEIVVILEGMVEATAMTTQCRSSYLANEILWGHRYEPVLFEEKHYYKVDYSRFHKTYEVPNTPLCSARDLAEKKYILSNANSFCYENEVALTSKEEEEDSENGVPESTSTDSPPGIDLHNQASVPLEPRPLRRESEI
# TRPC4 block: blocks the mouse TRPC4 cation channel; 300,000 tested, 0.39% active; B-score at 10 µM; Q9QUQ5; HEK293 TRPC4beta/mu-opioid, DAMGO-evoked Fluo4 calcium flux; active compounds read low;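 active = B-score over 3 SD under the library average, no early fluorescence shift, positive overall ratio signal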
#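 Assay system: HEK293 cells with stable TRPC4beta plus mu-opioid receptor expression; Probe or stimulus: DAMGO in two steps, submaximal then maximal; Dosing: single-point compound dosing; Measured by: Fluo4 calcium-dye fluorescence, kinetic read; Read-out basis: B score from integrated Fluo4 fluorescence ratio.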
# TRPC4 sel inh 2: second selectivity test of TRPC6 inhibitors: effect on mouse TRPC4; inhibition, % at 10 µM; 920 tested, 42% active; HEK293 TRPC4/MOR, membrane potential dye fluorescence; channel activated by saturating DAMGO dose; shares compounds with TRPC6 inh;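 active = compounds whose fluorescence signal differed from control wells by over 3 SD, either direction, in both duplicate plates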
# TRPC4 spec: tests whether TRPC6 inhibitors also affect mouse TRPC4; shares compounds with TRPC6 inh; HEK293 TRPC4/mu-opioid, membrane potential fluorescence; activity change, negative = inhibition, % at 10 µM; 920 tested, 61% active; AID 2777;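 active = rise or fall in signal beyond 3 SD of buffer-only wells in both replicate plates, either sign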;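 also: integrated kinetic ratio of fluorescence range over baseline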
# HEK293 MPD ctr 2-1: second check of TRPC6 inhibitor effects in parental HEK293 cells. shares compounds with TRPC6 inh. parental HEK293 membrane potential dye fluorescence; maximal acetylcholine challenge after compound addition. signal change vs control, % at 10 µM. 920 tested, 31% active;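 active = membrane potential signal moving either way by over 3 SD of the maximum-effect control, in both duplicate plates, meaning non-specific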
# HEK293 MPD ctr-1: checks TRPC6 inhibitor effects in parental HEK293 cells; shares compounds with TRPC6 inh; parental HEK293 membrane potential dye fluorescence; 920 tested, 60% active; membrane potential signal change, % at 10 µM;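 active = membrane potential signal shifting up or down by more than 3 SD of buffer-only wells, on both duplicate plates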
# HEK293 MPD ctr-2: counter-screen for TRPC6 modulators: effect in parental HEK293 cells; shares compounds with TRPC6 inh; membrane potential dye fluorescence; membrane potential signal change, % at 10 µM; 2,400 tested, 51% active; AID 488924;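 active = membrane potential signal moves up or down beyond 5 SD from buffer-only wells, on both duplicate plates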
# HEK293 MPD ctr 2-2: second counter-screen for TRPC6 modulators: effect in parental HEK293 cells; shares compounds with TRPC6 inh; membrane potential dye fluorescence; after compound, maximal acetylcholine stimulation; inhibition, % at 10 µM; 2,400 tested, 14% active; AID 488926;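 active = membrane potential signal drops by more than 5 SD from the mean control signal, in both duplicate plates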;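 also: plate controls were acetylcholine ECmax control wells for no effect and buffer only wells for full effect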
# TRPC4 ctr mod: tests whether TRPC6 modulators also affect mouse TRPC4 | HEK293 TRPC4/mu-opioid, membrane potential fluorescence | shares compounds with TRPC6 inh | percent change from control (negative = decrease, positive = increase), % at 10 µM | 2,400 tested, 69% active;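 active = membrane potential signal moved up or down beyond 5 SD of buffer control wells, in both duplicate plates, actives on both sides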;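 also: plate controls were assay buffer wells for no effect and DAMGO maximal-effect wells for full effect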
# TRPC4 ctr inh 2: mouse TRPC4 off-target activity of TRPC6 modulators, second screen; shares compounds with TRPC6 inh; HEK293 TRPC4/mu-opioid, membrane potential dye fluorescence; stimulated with maximal-effect DAMGO; inhibition, % at 10 µM; 2,400 tested, 55% active; AID 488928;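 active = drop in membrane potential signal beyond 5 SD of the control wells in both duplicate plates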;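 also: TRPC4 counter screen for TRPC6 hits run under conditions tuned for TRPC6 not TRPC4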
# TRPC6 block conf: mouse TRPC6 inhibitor confirmation; shares compounds with TRPC6 inh; HEK293-TRPC6, membrane potential dye, ACh-evoked depolarization; inhibition, % at 10 µM; 3,300 tested, 43% active; AID 488960;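 active = fluorescence ratio falls more than 5 SD below the full-stimulation control mean, in both duplicate runs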;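 also: integrated fluorescence ratio of peak minus minimum over baseline after agonist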
# TRPC6 act confirm: confirmation of mouse TRPC6 activators; shares compounds with TRPC6 inh; HEK293-TRPC6 membrane potential dye fluorescence, FDSS; activation, % at 10 µM; 2,800 tested, 11% active; AID 488961;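 active = ratio signal rise beyond 5 SD above unstimulated control wells' mean, seen in both duplicate runs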;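 also: plate controls were buffer EC0 wells for no effect and acetylcholine ECmax response for full effect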
# * marks the source's active call; other numbers are inactive results; i = inactive; · = not tested or not shown.
SMILES,TRPC4 agonist,TRPC6 inh,TRPC4 potent,TRPC6 activator,Kir21 inh,TRPC4 block,HEK293 MPD ctr-2,HEK293 MPD ctr 2-2,TRPC4 ctr mod,TRPC4 ctr inh 2,TRPC6 block conf,TRPC6 act confirm,others
NC1=NC(=O)/C(=C/C=C/c2cccs2)S1,i,i,i,i,0.9,i,·,·,·,·,·,·,
C(#CCN1CCCC1)CC(c1ccccc1)c1ccccc1,i,-8.6*,i,i,-10*,i,·,·,·,·,i,·,TRPC4 sel inh 2=66%*;TRPC4 spec=14%*;HEK293 MPD ctr 2-1=i;HEK293 MPD ctr-1=15%*
O=C(OCC(=O)N1CCN(C(=O)c2ccco2)CC1)c1ccccc1NCCO,i,i,i,i,0.07,i,·,·,·,·,·,·,
COc1ccc(C)cc1NCc1cccc(OC)c1OC,i,i,i,i,0.05,i,·,·,·,·,·,·,
CCOc1cc(CNc2ccc(O)cc2)ccc1OCc1ccc(Cl)cc1Cl,i,i,i,i,2.2,i,·,·,·,·,·,·,
COCCSc1ccccc1C(=O)N1CCc2ccccc2C1,i,i,i,i,1.3,i,·,·,·,·,·,·,
CSc1nnc2c(n1)OC1(Nc3ccccc3-2)C(=O)Nc2ccccc21 (stereo not drawn),i,i,i,i,-1.8,i,·,·,·,·,·,·,
N#C/C(=C\c1ccc(N2CCOCC2)o1)c1ccccc1,i,i,i,18*,0.12,i,448%*,i,89%*,i,i,166%*,
COc1cc(C)c(Cl)cc1S(=O)(=O)N1CCCC1,i,i,i,i,-3.3,i,·,·,·,·,·,·,
Cc1sc2cc3c(c(C(=O)c4ccccc4)[n+]2c1C)-c1cccc2cccc-3c12,i,-8.6*,i,i,-13*,-6*,·,·,·,·,i,i,TRPC4 sel inh 2=i;TRPC4 spec=-28%*;HEK293 MPD ctr 2-1=i;HEK293 MPD ctr-1=-502%*
O=C(CCNC(=O)N1CC(=O)Nc2ccccc21)Nc1ccc(F)c(Cl)c1,i,i,i,i,-1.3,i,·,·,·,·,·,·,
CCOC(=O)c1c(C)n(C)c2ccc(O)c(CN(C)C)c12,i,-8.7*,i,i,1.9,i,-242%*,i,-41%*,59%*,62%*,i,
Cc1oc(-c2cccc(Cl)c2)nc1CN1CCC(C(=O)NCCCN2CC(C)CC(C)C2)CC1 (stereo not drawn),i,i,i,i,-0.51,i,·,·,·,·,·,·,
Cc1ccccc1CSc1nnc(-c2ccccn2)n1C,i,i,i,i,0.37,i,·,·,·,·,·,·,
CCCN1CCC(=O)N([C@H](CN=[N+]=[N-])Cc2ccccc2)CC1,i,i,i,i,0.59,i,·,·,·,·,·,·,
Cc1cc(C)nc(NC(=O)c2ccc(COc3ccccc3Cl)cc2)c1,i,i,i,i,-0.2,i,·,·,·,·,·,·,
c1cc2c3c(cccc3c1)C(N1CCOCC1)=N2,i,-6.8*,i,i,-0.4,i,-198%*,i,-129%*,84%*,52%*,i,
COc1cc(OC)c2c(-c3ccccc3)cc(=O)oc2c1C(CCN1CCCCC1)c1ccc(N(C)C)cc1 (stereo not drawn),116*,-6.2*,i,i,-3.6,i,i,i,36%*,104%*,55%*,i,
CC(C)c1ccc(NC2CCCN(C(=O)c3cnc4ccccn4c3=O)C2)cc1 (stereo not drawn),i,-7*,i,i,-1.9,i,·,·,·,·,i,i,TRPC4 sel inh 2=i;TRPC4 spec=i;HEK293 MPD ctr 2-1=i;HEK293 MPD ctr-1=i
CCCN(CCC)c1nc(-c2ccccn2)nc2ccccc12,i,-5.5*,i,i,-1.8,i,i,78%*,i,68%*,76%*,i,
CN1CCS/C1=C/C=C1/SC(=S)N(Cc2ccccc2)C1=O,i,i,i,19*,-2.2,i,278%*,i,49%*,i,i,112%*,
Cn1c(/C=C/c2ccccc2)nc2ccccc21,i,-7.9*,i,i,0.72,i,·,·,·,·,i,i,TRPC4 sel inh 2=23%*;TRPC4 spec=3.3%*;HEK293 MPD ctr 2-1=i;HEK293 MPD ctr-1=-204%*
CSc1ccc(CN(C)CC(=O)NCCc2ccccc2)cc1,i,i,i,i,-1,i,·,·,·,·,·,·,
CCn1c(CNC(=O)c2cccc(C)c2)nnc1SCC(=O)Nc1nnc(C)s1,i,i,i,i,0.47,i,·,·,·,·,·,·,
CC(=O)CCc1ccc(OCCCCN2CCC(Cc3ccccc3)CC2)cc1,i,-8.4*,i,i,-1.4,i,i,i,i,70%*,46%*,·,
CCOC(=O)C1=C(C)OC(N)=C(C#N)C1c1cc2c(cc1Br)OCO2 (stereo not drawn),i,-5.2*,i,i,-1.3,i,i,i,i,i,i,i,
COc1ccccc1N(CC(=O)NC1CCCCC1)S(=O)(=O)c1ccccc1,i,-5.1*,i,i,-0.13,i,474%*,i,208%*,38%*,i,·,
Cc1cccnc1NC(=O)CNC(=O)COc1ccccc1,i,i,i,i,0.13,i,·,·,·,·,·,·,
O=C(O)COc1ccccc1/C=N/NC(=O)C(O)c1ccccc1 (stereo not drawn),i,i,i,i,-0.68,i,·,·,·,·,·,·,

# High-throughput results from PubChem.
